Assays:
[1] = molecular target: T1, Muscarinic acetylcholine receptor M2 (Sus scrofa) (UniProt P06199); assay: Cooperativity factor pAlpha at porcine heart ventricle muscarinic acetylcholine receptor M2.
T1 sequence (whole entry): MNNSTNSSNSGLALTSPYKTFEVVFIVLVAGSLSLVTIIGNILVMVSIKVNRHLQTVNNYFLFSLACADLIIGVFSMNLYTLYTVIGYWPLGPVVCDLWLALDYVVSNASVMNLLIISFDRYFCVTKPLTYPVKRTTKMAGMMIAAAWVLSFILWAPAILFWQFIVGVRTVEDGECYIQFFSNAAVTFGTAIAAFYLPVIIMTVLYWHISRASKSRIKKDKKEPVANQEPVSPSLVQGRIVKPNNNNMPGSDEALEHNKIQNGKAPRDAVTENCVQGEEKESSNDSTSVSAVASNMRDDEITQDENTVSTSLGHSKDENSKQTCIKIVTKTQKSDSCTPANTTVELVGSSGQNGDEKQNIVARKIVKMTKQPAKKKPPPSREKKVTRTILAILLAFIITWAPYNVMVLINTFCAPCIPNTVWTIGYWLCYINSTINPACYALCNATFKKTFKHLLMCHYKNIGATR
Method in brief: (§1)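 Pig heart ventricle homogenates in 2.7 mM MgHPO4, 45 mM Tris-HCl, pH 7.3, 37 °C; [3H]NMS 0.20 nM with increasing test compound concentrations; incubation 180–530 min, calculated to reach equilibrium. Nonspecific binding with 1 μM atropine; bound label separated by rapid vacuum filtration onto glass filters and counted by liquid scintillation. Affinities for free and NMS-occupied receptor derived from binding curves.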

[2] = molecular target: T1, Muscarinic acetylcholine receptor M2 (Sus scrofa); assay: Tested for binding of [3H]N-methylscopolamine ([3H]NMS) at porcine heart ventricle muscarinic acetylcholine receptor M2 expressed as -logKa.; method in brief: as §1
[3] = molecular target: T1, Muscarinic acetylcholine receptor M2 (Sus scrofa); assay: Binding affinity for [3H]NMS-occupied muscarinic acetylcholine receptor M2 from porcine heart ventricle.; method in brief: as §1
[4] = molecular target: T2, Muscarinic acetylcholine receptor M2 (Sus scrofa, UniProt P06199); assay: Effective concentration required to inhibit dissociation of [3H]NMS from porcine heart ventricles muscarinic acetylcholine receptor M2.
T2 sequence (P06199 whole entry): T1 sequence (whole entry)
Method in brief: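 [3H]NMS dissociation in pig heart ventricle homogenates, Mg/Tris buffer pH 7.3, 37 °C. Membranes equilibrated 30 min with 0.2 nM [3H]NMS, then 1 μM atropine added alone or with various test compound concentrations. Either complete time courses over 120 min or two-point measurement (0 and 10 min); monoexponential apparent k-1 by nonlinear regression; filtration and scintillation counting.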

pAlpha [1]	-logKa [2]	p alphaKa [3]	EC50 [4]	SMILES
-0.59	6.25	5.66	1620 nM	C[N+](C)(CCCCCC[N+](C)(C)CCCN1C(=O)c2nccnc2C1=O)CCCN1C(=O)c2ccccc2C1=O
-0.29	6.83	6.57	229 nM	C[N+](C)(CCCCCC[N+](C)(C)CCCN1C(=O)c2cc(Cl)c(Cl)cc2C1=O)CCCN1C(=O)c2cc(Cl)c(Cl)cc2C1=O
-0.04	7.48	7.44	36.3 nM	Cc1ccc2c(c1)C(=O)N(CC(C)(C)C[N+](C)(C)CCCCCC[N+](C)(C)CCCN1C(=O)c3cccc4cccc(c34)C1=O)C2=O
0.37	8.29	8.66	4.37 nM	CC(C)(CN1C(=O)c2cccc3cccc(c23)C1=O)C[N+](C)(C)CCCCCC[N+](C)(C)CCCN1C(=O)c2ccccc2C1=O [NAPHMETHONIUM]
0.17	7.21	7.38	46.8 nM	Cc1ccc2c(c1)C(=O)N(CC(C)(C)C[N+](C)(C)CCCCCC[N+](C)(C)CC(C)(C)CN1C(=O)c3ccc(C)cc3C1=O)C2=O
-0.39	6.47	6.08	741 nM	C[N+](C)(CCCCCC[N+](C)(C)CCCN1C(=O)c2cc(F)c(F)cc2C1=O)CCCN1C(=O)c2cc(F)c(F)cc2C1=O
-0.81	7.25	6.43	309 nM	CC(C)(C)c1ccc2c(c1)C(=O)N(CCC[N+](C)(C)CCCCCC[N+](C)(C)CCCN1C(=O)c3ccccc3C1=O)C2=O
-0.17	7.08	6.9	115 nM	C[N+](C)(CCCCCC[N+](C)(C)CCCN1C(=O)c2cc(Cl)c(Cl)cc2C1=O)CCCN1C(=O)c2ccccc2C1=O
-0.22	6.37	6.15	447 nM	C[N+](C)(CCCCCC[N+](C)(C)CCCN1C(=O)c2ccc(C(F)(F)F)cc2C1=O)CCCN1C(=O)c2ccc(C(F)(F)F)cc2C1=O
0.03	7.41	7.44	36.3 nM	Cc1ccc2c(c1)C(=O)N(CCC[N+](C)(C)CCCCCC[N+](C)(C)CC(C)(C)CN1C(=O)c3ccc(C)cc3C1=O)C2=O
-0.22	8.01	7.79	25.1 nM	Cc1ccc2c(c1)C(=O)N(CCC[N+](C)(C)CCCCCC[N+](C)(C)CCCN1C(=O)c3cccc4cccc(c34)C1=O)C2=O
0.19	7.26	7.45	55 nM	Cc1ccc2c(c1)C(=O)N(CC(C)(C)C[N+](C)(C)CCCCCC[N+](C)(C)CCCN1C(=O)c3ccccc3C1=O)C2=O
-0.37	6.68	6.31	457 nM	C[N+](C)(CCCCCC[N+](C)(C)CCCN1C(=O)c2cc(F)c(F)cc2C1=O)CCCN1C(=O)c2ccccc2C1=O
-0.44	5.44	5	6310 nM	C[N+](C)(CCCCCC[N+](C)(C)CCCN1C(=O)c2nccnc2C1=O)CCCN1C(=O)c2nccnc2C1=O
-0.47	7.27	6.8	145 nM	C[N+](C)(CCCCCC[N+](C)(C)CCCN1C(=O)c2cc3ccccc3cc2C1=O)CCCN1C(=O)c2ccccc2C1=O
0.32	7.9	8.23	7.59 nM	Cc1ccc2c(c1)C(=O)N(CCC[N+](C)(C)CCCCCC[N+](C)(C)CC(C)(C)CN1C(=O)c3cccc4cccc(c34)C1=O)C2=O
-0.21	6.32	6.12	501 nM	C[N+](C)(CCCCCC[N+](C)(C)CCCN1C(=O)c2ccc(C(F)(F)F)cc2C1=O)CCCN1C(=O)c2ccccc2C1=O
0.53	7.51	8.04	8.51 nM	CC(C)(CN1C(=O)c2cccc3cccc(c23)C1=O)C[N+](C)(C)CCCCCC[N+](C)(C)CC(C)(C)CN1C(=O)c2cccc3cccc(c23)C1=O

pAlpha [1]	-logKa [2]	p alphaKa [3]	EC50 [4]	SMILES
-0.89	7.38	6.49	302 nM	CC(C)(C)c1ccc2c(c1)C(=O)N(CCC[N+](C)(C)CCCCCC[N+](C)(C)CCCN1C(=O)c3ccc(C(C)(C)C)cc3C1=O)C2=O
-0.28	8.11	7.83	13.8 nM	C[N+](C)(CCCCCC[N+](C)(C)CCCN1C(=O)c2cccc3cccc(c23)C1=O)CCCN1C(=O)c2cccc3cccc(c23)C1=O
-0.2	7.24	7.04	115 nM	C[N+](C)(CCCCCC[N+](C)(C)CCCN1C(=O)c2cccc3cccc(c23)C1=O)CCCN1C(=O)c2ccccc2C1=O
0.29	7.9	8.19	14.1 nM	Cc1ccc2c(c1)C(=O)N(CC(C)(C)C[N+](C)(C)CCCCCC[N+](C)(C)CC(C)(C)CN1C(=O)c3cccc4cccc(c34)C1=O)C2=O
-0.04	6.9	6.86	135 nM	CC(C)(CN1C(=O)c2ccccc2C1=O)C[N+](C)(C)CCCCCC[N+](C)(C)CCCN1C(=O)c2ccccc2C1=O
0.56	7.41	7.97	18.6 nM	CC(C)(CN1C(=O)c2ccccc2C1=O)C[N+](C)(C)CCCCCC[N+](C)(C)CC(C)(C)CN1C(=O)c2cccc3cccc(c23)C1=O
-0.33	7.08	6.75	170 nM	Cc1ccc2c(c1)C(=O)N(CCC[N+](C)(C)CCCCCC[N+](C)(C)CCCN1C(=O)c3ccc(C)cc3C1=O)C2=O
0.17	6.73	6.9	120 nM	Cc1ccc2c(c1)C(=O)N(CC(C)(C)C[N+](C)(C)CCCCCC[N+](C)(C)CC(C)(C)CN1C(=O)c3ccccc3C1=O)C2=O
-1.21	7.78	6.56	204 nM	C[N+](C)(CCCCCC[N+](C)(C)CCCN1C(=O)C2C3c4ccccc4C(c4ccccc43)C2C1=O)CCCN1C(=O)c2ccccc2C1=O (stereo not given)
-0.47	6.19	5.73	1350 nM	C[N+](C)(CCCCCC[N+](C)(C)CCCN1C(=O)c2ccccc2C1=O)CCCN1C(=O)c2ccccc2C1=O
-0.85	7.62	6.77	204 nM	C[N+](C)(CCCCCC[N+](C)(C)CCCN1C(=O)c2cc3ccccc3cc2C1=O)CCCN1C(=O)c2cc3ccccc3cc2C1=O
0.17	8.07	8.24	7.76 nM	CC(C)(CN1C(=O)c2cccc3cccc(c23)C1=O)C[N+](C)(C)CCCCCC[N+](C)(C)CCCN1C(=O)c2cccc3cccc(c23)C1=O
-0.13	7.2	7.07	70.8 nM	Cc1ccc2c(c1)C(=O)N(CCC[N+](C)(C)CCCCCC[N+](C)(C)CC(C)(C)CN1C(=O)c3ccccc3C1=O)C2=O
-1.38	8.12	6.74	398 nM	C[N+](C)(CCCCCC[N+](C)(C)CCCN1C(=O)C2C3c4ccccc4C(c4ccccc43)C2C1=O)CCCN1C(=O)C2C3c4ccccc4C(c4ccccc43)C2C1=O (stereo not given)
-0.005	7.28	7.28	52.5 nM	CC(C)(CN1C(=O)c2ccccc2C1=O)C[N+](C)(C)CCCCCC[N+](C)(C)CCCN1C(=O)c2cccc3cccc(c23)C1=O
-0.31	6.73	6.42	324 nM	Cc1ccc2c(c1)C(=O)N(CCC[N+](C)(C)CCCCCC[N+](C)(C)CCCN1C(=O)c3ccccc3C1=O)C2=O
-0.21	7.08	6.87	178 nM	CC(C)(CN1C(=O)c2ccccc2C1=O)C[N+](C)(C)CCCCCC[N+](C)(C)CC(C)(C)CN1C(=O)c2ccccc2C1=O
